Results taken from ChEMBL document CHEMBL2093137, “WHO-TDR NTD Screening”.
≈ marks a conversion by molar mass, not a printed value.

What was measured:
[1] = WHO-TDR: Cytotoxicity; assay type: toxicity, cell-based; details: human, MRC5 cells
[2] = tested on: Plasmodium falciparum K1; assay: WHO-TDR: Malaria; assay type: functional, organism-based, Homo sapiens; details: Erythrocyte
Method in brief: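 Whole-organism screen of a 10,000-compound diverse library from Life Chemicals, filtered for drug-likeness and reactive groups, against intra-erythrocytic Plasmodium falciparum K1 strain in human red blood cells. The assay followed previously published standard procedures, with a reference drug as positive control. Antiplasmodial potency is reported as IC50.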

[3] = tested on: Trypanosoma cruzi; assay: WHO-TDR: Chagas disease; assay type: functional, organism-based, Homo sapiens; details: MRC5
Method in brief: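 Each IC50 reflects antiparasitic potency against intracellular amastigotes of Trypanosoma cruzi Tulahuen CL2 beta-galactosidase strain. These were cultured in MRC-5SV2 human lung fibroblasts and exposed to a 10,000-compound diverse Life Chemicals library screened according to published standard procedures with a reference drug as positive control.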

[4] = tested on: Trypanosoma brucei brucei; assay: WHO-TDR: Human African Trypanosomiasis (HAT); assay type: functional, organism-based; details: Squib-427
Method in brief: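 Whole-organism screen of a 10,000-compound diverse library from Life Chemicals, filtered for drug-likeness and reactive groups, against bloodstream forms of Trypanosoma brucei Squib 427 strain. The assay followed previously published standard procedures, with reference drugs as positive controls. Antiparasitic potency is reported as IC50.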

[5] = tested on: Leishmania infantum; assay: WHO-TDR: Leishmaniasis; assay type: functional, organism-based, Mus musculus; details: Macrophage
Method in brief: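 Whole-organism screen of a 10,000-compound diverse library from Life Chemicals, filtered for drug-likeness and reactive groups, against intracellular amastigotes of Leishmania infantum MHOM/MA(BE)/67 in murine peritoneal macrophage host cells. The assay followed previously published standard procedures, with a reference drug as positive control. Antiparasitic potency is reported as IC50.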

[6] = tested on: Schistosoma mansoni; assay: WHO-TDR: Schistosomiasis; assay type: functional; parameters: concentration or dose not given beside the values
Method in brief: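 A diverse library of 10,000 compounds from Life Chemicals, filtered for drug-likeness and reactive groups, was screened against whole larval and/or adult Schistosoma mansoni worms of the Puerto Rican strain. Previously published standard procedures were followed, with a reference drug as positive control. Activity is given as percent inhibition and as IC50.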

[7] = tested on: Onchocerca ochengi; assay: WHO-TDR: Onchocerciasis; assay type: functional; parameters: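 at 12.5 µM on microfilariae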
Method in brief: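 A diverse library of 10,000 compounds from Life Chemicals, filtered for drug-likeness and reactive groups, was screened against whole microfilariae of Onchocerca ochengi or Onchocerca lienalis. These animal pathogens served as stand-ins for the human parasite. Activity is given as percent inhibition and as IC50.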

[8] = tested on: Brugia malayi; assay: WHO-TDR: Lymphatic Filariasis; assay type: functional; parameters: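 tested at 10 µM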
Method in brief: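 A diverse library of 10,000 compounds from Life Chemicals was screened against Brugia malayi microfilariae in a whole-organism assay. The library had been filtered for drug-likeness and reactive groups. Activity is given as percent inhibition and as IC50.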

Compound | IC50 [1] | IC50 [2] | IC50 [3] | IC50 [4] | IC50 [5] | % Inhibition [6] | % Inhibition [7] | % Inhibition [8]
Cc1ccc(NC(=O)CN2CCN(c3nccn3-c3ccccc3F)CC2)cc1 | > 11.8 mg/L | 6.19 mg/L (≈ 15.7 µM) | 11.2 mg/L (≈ 28.6 µM) | 5.48 mg/L (≈ 13.9 µM) | > 11.8 mg/L | 0% | 100% | 0%
O=C(CSc1ccc(NC(=O)c2ccco2)nn1)Nc1ccccc1C(F)(F)F | > 12.7 mg/L | > 12.7 mg/L | > 12.7 mg/L | > 12.7 mg/L | > 12.7 mg/L | 0% | 100% | 0%
CSc1ccc2nc(N(Cc3cccnc3)C(=O)c3ccc(C(C)(C)C)cc3)sc2c1 | 7.16 mg/L (≈ 16 µM) | 0.145 mg/L (≈ 0.324 µM) | 0.556 mg/L (≈ 1.24 µM) | > 13.4 mg/L | > 13.4 mg/L | 0% | 25% | 0%
COc1nn(C)cc1-c1nnc(SCC(=O)N2CCC(Cc3ccccc3)CC2)n1C | 5.88 mg/L (≈ 13.3 µM) | 3.65 mg/L (≈ 8.28 µM) | 3.01 mg/L (≈ 6.84 µM) | 0.428 mg/L (≈ 0.971 µM) | 4.28 mg/L (≈ 9.71 µM) | 0% | 100% | 0%
O=S(=O)(CCCOc1ccc(F)cc1)NCCCc1ccccc1 | 10.5 mg/L (≈ 30 µM) | > 10.5 mg/L | > 10.5 mg/L | > 10.5 mg/L | > 10.5 mg/L | 0% | 100% | 0%
O=C1C=CC(=O)N1c1ccccc1F | 1.81 mg/L (≈ 9.48 µM) | > 5.73 mg/L | 3.28 mg/L (≈ 17.2 µM) | > 5.73 mg/L | > 5.73 mg/L | 0% | 100% | 20%
CC(=O)c1sc(NC(=O)C2CCCCN2S(C)(=O)=O)nc1-c1ccccc1 (stereo unspecified) | > 12.2 mg/L | > 12.2 mg/L | 4.06 mg/L (≈ 9.97 µM) | 3.12 mg/L (≈ 7.67 µM) | > 12.2 mg/L | 0% | 100% | 0%
O=C(Nc1nnc(CCSc2ccccc2)o1)c1ccc(Cl)cc1 | 3.41 mg/L (≈ 9.49 µM) | > 10.8 mg/L | 3.77 mg/L (≈ 10.5 µM) | 3.49 mg/L (≈ 9.71 µM) | 3.49 mg/L (≈ 9.71 µM) | 0% | 100% | 0%
CCc1ccc(C(=O)NCCNc2ccc(Nc3cccc(C)n3)nn2)cc1 | 6.22 mg/L (≈ 16.5 µM) | 3.3 mg/L (≈ 8.76 µM) | > 11.3 mg/L | > 11.3 mg/L | > 11.3 mg/L | 0% | 100% | 0%
Cc1cccc2sc(N(CCCn3ccnc3)C(=O)c3ccc(Cl)s3)nc12 | 5.04 mg/L (≈ 12.1 µM) | 0.619 mg/L (≈ 1.48 µM) | 1.22 mg/L (≈ 2.93 µM) | > 13.6 mg/L | > 13.6 mg/L | 0% | 100% | 0%
O=C(NCCNc1ccc(Nc2ccccn2)nn1)c1ccc(C(F)(F)F)cc1 | 7.71 mg/L (≈ 19.2 µM) | 7.28 mg/L (≈ 18.1 µM) | > 12.1 mg/L | 11 mg/L (≈ 27.5 µM) | > 12.1 mg/L | 0% | 100% | 50%
O=C(CSc1ncc(CO)n1Cc1ccc(Cl)cc1)NCc1ccccc1Cl | > 13.1 mg/L | > 13.1 mg/L | 4.39 mg/L (≈ 10.1 µM) | 4.84 mg/L (≈ 11.1 µM) | > 13.1 mg/L | 0% | 100% | 25%
CCn1nc(C(=O)Nc2nnc(-c3ccc4c(c3)CCCC4)o2)cc1C | > 10.5 mg/L | > 10.5 mg/L | > 10.5 mg/L | > 10.5 mg/L | > 10.5 mg/L | 16.7% | 100% | 0%
COc1ccc(OC)c2sc(N(CCCn3ccnc3)C(=O)COc3ccccc3)nc12 | 4.9 mg/L (≈ 10.8 µM) | 3.16 mg/L (≈ 6.98 µM) | 4.77 mg/L (≈ 10.5 µM) | 4.75 mg/L (≈ 10.5 µM) | > 14.7 mg/L | 0% | 100% | 0%
Cc1cc(-c2nnc(NC(=O)C3CCCCN3S(=O)(=O)c3cccs3)o2)nn1C (stereo unspecified) | 4.91 mg/L (≈ 11.2 µM) | > 13.1 mg/L | 4.26 mg/L (≈ 9.75 µM) | 4.14 mg/L (≈ 9.49 µM) | 4.24 mg/L (≈ 9.71 µM) | 0% | 100% | 33.33%
CC1CC(C)CN(S(=O)(=O)CCCOc2ccc3c(c2)OCO3)C1 (stereo unspecified) | 4.25 mg/L (≈ 11.9 µM) | > 10.7 mg/L | > 10.7 mg/L | > 10.7 mg/L | > 10.7 mg/L | 100% | 0% | 20%
Cc1cc(-c2nnc(NC(=O)c3nc4ccccc4s3)o2)nn1C | > 10.2 mg/L | > 10.2 mg/L | 3.72 mg/L (≈ 10.9 µM) | > 10.2 mg/L | > 10.2 mg/L | 0% | 100% | 33.33%
O=C(CSC1=Nc2cccnc2Nc2ccccc21)Nc1ccc(F)c(F)c1 | > 11.9 mg/L | 4.83 mg/L (≈ 12.2 µM) | > 11.9 mg/L | > 11.9 mg/L | > 11.9 mg/L | 0% | 100% | 0%
O=C(Nc1nnc(-c2ccc(Br)s2)o1)C1CCCN1S(=O)(=O)c1cccs1 (stereo unspecified) | > 14.7 mg/L | > 14.7 mg/L | > 14.7 mg/L | 6.68 mg/L (≈ 13.6 µM) | 0.475 mg/L (≈ 0.971 µM) | 8.3% | 0% | 0%
CC(CC(=O)N1CCC(Cc2ccccc2)CC1)CC1=Nc2ccccc2S(=O)(=O)N1 (stereo unspecified) | > 13.2 mg/L | > 13.2 mg/L | 6.58 mg/L (≈ 15 µM) | > 13.2 mg/L | > 13.2 mg/L | 0% | 100% | 0%
Cc1ccc(C)c2sc(N(CCCn3ccnc3)C(=O)Cc3ccc(F)cc3)nc12 | 3.26 mg/L (≈ 7.73 µM) | 3.4 mg/L (≈ 8.04 µM) | 0.495 mg/L (≈ 1.17 µM) | 3.98 mg/L (≈ 9.41 µM) | 4.46 mg/L (≈ 10.6 µM) | 0% | 100% | 0%
OCc1cnc(SCc2ccccc2)n1Cc1ccccc1 | > 9.31 mg/L | 9.31 mg/L (≈ 30 µM) | > 9.31 mg/L | > 9.31 mg/L | > 9.31 mg/L | 0% | 100% | 25%
